According to ChEMBL document CHEMBL1142195, “A novel nonnucleoside analogue that inhibits human immunodeficiency virus type 1 isolates resistant to current nonnucleoside reverse transcriptase inhibitors” (Antimicrob Agents Chemother, 2007):

Assays:
[1] = system: Human immunodeficiency virus 1; experiment: Antiviral activity against HIV1 isolate with RT 101P, 190A mutation relative to wild type; type: functional
[2] = system: Human immunodeficiency virus 1; experiment: Antiviral activity against HIV1 isolate with RT 181C, 190A mutation relative to wild type; type: functional
Procedure, shortened: (§1)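 Mutant RT clones built in pNL4-3.Luc.R−E− reporter, VSV-G-pseudotyped, single-round infection of HeLa-JC53 cells (15,000/well, MOI 0.03) with 1:4 serial compound dilutions in DMEM (phenol red-free), 2% FBS, 0.2% final DMSO; 48 h at 37°C, 5% CO2; luciferase chemiluminescence read-out. Fold change in EC50 relative to wild-type virus; mean of two tests.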

[3] = system: Human immunodeficiency virus 1; experiment: Antiviral activity against HIV1 isolate with RT K103N-P225H mutation; type: functional, organism-based
Procedure, shortened: (§2)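 VSV-G-pseudotyped pNL4-3.Luc.R−E− molecular clones carrying the RT mutations, single-round infection of HeLa-JC53 cells (15,000/well) at MOI 0.03. Compounds serially diluted 1:4 in DMSO then in phenol red-free DMEM with 2% FBS, final DMSO 0.2%. Incubated 48 h at 37°C, 5% CO2. Luciferase read-out by chemiluminescence gives the EC50. Fold change is relative to wt virus, mean of two tests.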

[4] = system: Human immunodeficiency virus 1; experiment: Antiviral activity against HIV1 isolate with RT 103Q mutation relative to wild type; type: functional; procedure, shortened: as §1
[5] = system: Human immunodeficiency virus 1; experiment: Antiviral activity against HIV1 isolate with RT 98G, 101E, 181C, 190A mutation relative to wild type; type: functional; procedure, shortened: as §1
[6] = system: Human immunodeficiency virus 1; experiment: Antiviral activity against HIV1 isolate with RT 179D, 188L mutation relative to wild type; type: functional; procedure, shortened: as §1
[7] = system: Human immunodeficiency virus 1; experiment: Antiviral activity against HIV1 isolate with RT K103N mutation; type: functional, organism-based; procedure, shortened: as §2
[8] = system: Human immunodeficiency virus 1; experiment: Antiviral activity against HIV1 isolate with RT 190S mutation relative to wild type; type: functional; procedure, shortened: as §1
[9] = system: Human immunodeficiency virus 1; experiment: Antiviral activity against HIV1 isolate with RT 98G, 181C mutation relative to wild type; type: functional; procedure, shortened: as §1
[10] = system: Human immunodeficiency virus 1; experiment: Antiviral activity against HIV1 isolate with RT 103N, 106I mutation relative to wild type; type: functional
[11] = system: Human immunodeficiency virus 1; experiment: Antiviral activity against HIV1 isolate with RT 103N, 190S mutation relative to wild type; type: functional; procedure, shortened: as §1
[12] = system: Human immunodeficiency virus 1; experiment: Antiviral activity against HIV1 isolate with RT 101E mutation relative to wild type; type: functional
[13] = system: Human immunodeficiency virus 1; experiment: Antiviral activity against HIV1 isolate with RT 98G mutation relative to wild type; type: functional; procedure, shortened: as §1
[14] = system: Human immunodeficiency virus 1; experiment: Antiviral activity against HIV1 isolate with RT 101Q, 103N mutation relative to wild type; type: functional
[15] = system: Human immunodeficiency virus 1; experiment: Antiviral activity against HIV1 isolate with RT 238T mutation relative to wild type; type: functional; procedure, shortened: as §1
[16] = system: Human immunodeficiency virus 1; experiment: Antiviral activity against HIV1 isolate with RT K103N-Y188L mutation; type: functional, organism-based; procedure, shortened: as §2
[17] = system: Human immunodeficiency virus 1; experiment: Antiviral activity against HIV1 isolate with RT 188L mutation relative to wild type; type: functional; procedure, shortened: as §1
[18] = system: Human immunodeficiency virus 1; experiment: Antiviral activity against HIV1 isolate with RT 98G, 103N mutation relative to wild type; type: functional; procedure, shortened: as §1
[19] = system: Human immunodeficiency virus 1; experiment: Antiviral activity against HIV1 isolate with RT 106A, 190A mutation relative to wild type; type: functional; procedure, shortened: as §1
[20] = system: Human immunodeficiency virus 1; experiment: Antiviral activity against HIV1 isolate with RT 190E mutation relative to wild type; type: functional; procedure, shortened: as §1
[21] = system: Human immunodeficiency virus 1; experiment: Antiviral activity against HIV1 isolate with RT 101E, 181C, 190S mutation relative to wild type; type: functional
[22] = system: Human immunodeficiency virus 1; experiment: Antiviral activity against HIV1 isolate with RT 236L mutation relative to wild type; type: functional; procedure, shortened: as §1
[23] = system: Human immunodeficiency virus 1; experiment: Antiviral activity against HIV1 isolate with RT 106A mutation relative to wild type; type: functional; procedure, shortened: as §1
[24] = system: Human immunodeficiency virus 1; experiment: Antiviral activity against HIV1 isolate with RT 101P, 103N mutation relative to wild type; type: functional
[25] = system: Human immunodeficiency virus 1; experiment: Antiviral activity against HIV1 isolate with RT 101E, 103N mutation relative to wild type; type: functional
[26] = Plasma concentration in dog at 20 mg/kg, po after 12 hrs; type: ADME, organism-based, Canis lupus familiaris; design: dose 20 mg/kg, route oral
[27] = system: Human immunodeficiency virus 1; experiment: Antiviral activity against HIV1 isolate with RT 101E, 181C, 190A mutation relative to wild type; type: functional
[28] = system: Human immunodeficiency virus 1; experiment: Antiviral activity against HIV1 isolate with RT 101Q mutation relative to wild type; type: functional
[29] = system: Human immunodeficiency virus 1; experiment: Antiviral activity against wild type HIV1 NL4-3 in Hela-JC53 cells in the presence of 40% human serum after 48 hrs; type: functional, organism-based; conditions: Human immunodeficiency virus 1, NL4-3, Hela-JC53, 48 h
Procedure, shortened: (§3)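 HeLa-JC53 cells (1.5 × 10^4) infected with VSV-G-pseudotyped NL4-3.Luci.R−E− reporter virus at MOI 0.03, with 1:4 serial compound dilutions. Heat-inactivated human serum added to final 0–50% on a basal 2% FBS medium. Incubated 48 h at 37°C in 5% CO2. Luciferase read-out; EC50 by nonlinear regression.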

[30] = system: Human immunodeficiency virus 1; experiment: Antiviral activity against HIV1 isolate with RT 103N, 108I mutation relative to wild type; type: functional
[31] = system: Human immunodeficiency virus 1; experiment: Antiviral activity against HIV1 isolate with RT 227L mutation relative to wild type; type: functional; procedure, shortened: as §1
[32] = system: Human immunodeficiency virus 1; experiment: Antiviral activity against wild type HIV1 NL4-3 in Hela-JC53 cells in the presence of 5% human serum after 48 hrs; type: functional, organism-based; conditions: Human immunodeficiency virus 1, NL4-3, Hela-JC53, 48 h; procedure, shortened: as §3
[33] = system: Human immunodeficiency virus 1; experiment: Antiviral activity against HIV1 isolate with RT 181I mutation relative to wild type; type: functional; procedure, shortened: as §1
[34] = system: Human immunodeficiency virus 1; experiment: Antiviral activity against HIV1 isolate with RT 181V mutation relative to wild type; type: functional; procedure, shortened: as §1
[35] = system: Human immunodeficiency virus 1; experiment: Antiviral activity against HIV1 isolate with RT 103R, 179D mutation relative to wild type; type: functional; procedure, shortened: as §1
[36] = system: Human immunodeficiency virus 1; experiment: Antiviral activity against HIV1 isolate with RT 179A mutation relative to wild type; type: functional; procedure, shortened: as §1
[37] = system: Human immunodeficiency virus 1; experiment: Antiviral activity against HIV1 isolate with RT 101Q, 103R mutation relative to wild type; type: functional
[38] = system: Human immunodeficiency virus 1; experiment: Antiviral activity against HIV1 isolate with RT 103N, 225H mutation relative to wild type; type: functional; procedure, shortened: as §1
[39] = system: Human immunodeficiency virus 1; experiment: Antiviral activity against HIV1 isolate with RT 108I, 181C mutation relative to wild type; type: functional; procedure, shortened: as §1
[40] = system: Human immunodeficiency virus 1; experiment: Antiviral activity against HIV1 isolate with RT 181C mutation relative to wild type; type: functional; procedure, shortened: as §1
[41] = system: Human immunodeficiency virus 1; experiment: Antiviral activity against HIV1 isolate with RT 100I, 103N mutation relative to wild type; type: functional
[42] = system: Human immunodeficiency virus 1; experiment: Antiviral activity against HIV1 isolate with RT 188H mutation relative to wild type; type: functional; procedure, shortened: as §1
[43] = system: Human immunodeficiency virus 1; experiment: Antiviral activity against HIV1 NL4-3 with Y188L mutation in Hela-JC53 cells after 48 hrs; type: functional, organism-based; conditions: Human immunodeficiency virus 1, NL4-3, Hela-JC53, 48 h
Procedure, shortened: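 VSV-G-pseudotyped Y188L NL4-3.Luci.R−E− virus (MOI 0.03) infecting HeLa-JC53 cells (1.5 × 10^4) in phenol red-free DMEM with 2% FBS. Serially diluted compound was added, then heat-inactivated human serum at final 0, 5, 10, 20, 30, 40 or 50%. Cultures ran 48 h at 37°C in 5% CO2, read by Bright-Glo luciferase chemiluminescence. EC50 was taken by nonlinear regression.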

[44] = system: Human immunodeficiency virus 1; experiment: Antiviral activity against HIV1 isolate with RT 103N, 108I, 238T mutation relative to wild type; type: functional
[45] = system: Human immunodeficiency virus 1; experiment: Antiviral activity against HIV1 isolate with RT 230L mutation relative to wild type; type: functional; procedure, shortened: as §1
[46] = system: Human immunodeficiency virus 1; experiment: Antiviral activity against HIV1 isolate with RT 98G, 103N, 181C, 190A mutation relative to wild type; type: functional; procedure, shortened: as §1

## NS(=O)(=O)c1ccc(NC(=O)CSc2nnc(Br)n2-c2ccc(C3CC3)c3ccccc23)c(Cl)c1
[1]
  Fold change: 92
[2]
  Fold change: >100
[3]
  EC50: 0.13 nM
[4]
  Fold change: 1.4
[5]
  Fold change: 65
[6]
  Fold change: >100
[7]
  EC50: 0.09 nM
[8]
  Fold change: 3.9
[9]
  Fold change: 11
[10]
  Fold change: 1.8
[11]
  Fold change: 18
[12]
  Fold change: 11
[13]
  Fold change: 2.4
[14]
  Fold change: 5.2
[15]
  Fold change: 2.2
[16]
  EC50: 1.07 nM
[17]
  Fold change: 11
[18]
  Fold change: 4.4
[19]
  Fold change: >100
[20]
  Fold change: >100
[21]
  Fold change: >100
[22]
  Fold change: 0.9
[23]
  Fold change: 6
[24]
  Fold change: 2.2
[25]
  Fold change: 0.9
[26]
  concentration at 12 h: 742 ng/mL
[27]
  Fold change: >100
[28]
  Fold change: 2.2
[29]
  EC50: 9.5 nM
[30]
  Fold change: 1.3
[31]
  Fold change: 0.47
[32]
  EC50: 2.4 nM
[33]
  Fold change: 5.4
[34]
  Fold change: 20
[35]
  Fold change: 0.3
[36]
  Fold change: 0.6
[37]
  Fold change: 0.6
[38]
  Fold change: 1.6
[39]
  Fold change: 14
[40]
  Fold change: 10
[41]
  Fold change: 0.9
[42]
  Fold change: 1.6
[43]
  EC50: 3.7 nM
[44]
  Fold change: 2.5
[45]
  Fold change: 11
[46]
  Fold change: 82

## Cc1ccnc2c1NC(=O)c1cccnc1N2C1CC1 [NEVIRAPINE]
[1]
  Fold change: >100
[2]
  Fold change: >100
[4]
  Fold change: 1
[5]
  Fold change: >100
[6]
  Fold change: >100
[8]
  Fold change: >100
[9]
  Fold change: >100
[10]
  Fold change: 122
[11]
  Fold change: >100
[12]
  Fold change: 42
[13]
  Fold change: 5.9
[14]
  Fold change: >100
[15]
  Fold change: 100
[17]
  Fold change: >100
[18]
  Fold change: >100
[19]
  Fold change: >100
[20]
  Fold change: >100
[21]
  Fold change: >100
[22]
  Fold change: 0.5
[23]
  Fold change: >100
[24]
  Fold change: >100
[25]
  Fold change: >100
[27]
  Fold change: >100
[28]
  Fold change: 2.8
[30]
  Fold change: >100
[31]
  Fold change: 2.1
[33]
  Fold change: >100
[34]
  Fold change: >100
[35]
  Fold change: 1.3
[36]
  Fold change: 0.4
[37]
  Fold change: 1.3
[38]
  Fold change: >100
[39]
  Fold change: >100
[40]
  Fold change: >100
[41]
  Fold change: 42
[42]
  Fold change: >100
[44]
  Fold change: >100
[45]
  Fold change: 46
[46]
  Fold change: >100
